Laboratory results as given in ChEMBL document CHEMBL2321813, “Discovery of allosteric modulators of factor XIa by targeting hydrophobic domains adjacent to its heparin-binding site” (J Med Chem, 2013).
Activity calls are given as the source filed them. The calls are words filed in the database; no cut-off is given here.

Legend:
[1] = target: T1, Coagulation factor XI (Homo sapiens, UniProt P03951); experiment: Inhibition of human factor 11a using S2366 as substrate assessed as residual protease activity after 10 mins by spectrophotometry
T1 sequence (P03951 19-387 limits assumed): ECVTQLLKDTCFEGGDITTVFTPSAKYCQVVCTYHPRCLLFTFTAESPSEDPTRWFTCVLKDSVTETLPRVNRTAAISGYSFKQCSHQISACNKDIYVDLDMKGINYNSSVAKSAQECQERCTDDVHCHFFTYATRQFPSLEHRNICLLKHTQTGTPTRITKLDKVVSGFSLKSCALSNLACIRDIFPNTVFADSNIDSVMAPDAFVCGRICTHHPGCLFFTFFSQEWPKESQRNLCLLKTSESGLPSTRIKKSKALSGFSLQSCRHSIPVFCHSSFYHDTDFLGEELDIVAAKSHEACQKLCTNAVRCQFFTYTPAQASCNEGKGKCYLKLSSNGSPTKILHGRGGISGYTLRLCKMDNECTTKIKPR
T1 sequence (P03951 388-625 limits assumed): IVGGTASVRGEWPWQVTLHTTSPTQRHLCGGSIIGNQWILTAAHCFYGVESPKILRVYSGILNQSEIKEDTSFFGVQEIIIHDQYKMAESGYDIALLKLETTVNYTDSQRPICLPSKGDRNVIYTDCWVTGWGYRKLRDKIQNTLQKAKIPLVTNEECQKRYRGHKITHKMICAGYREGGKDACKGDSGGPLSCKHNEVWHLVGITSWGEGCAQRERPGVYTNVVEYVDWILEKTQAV
In short: (§1)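 FXIa at 0.765 nM (final) preincubated 10 min at 37 °C with compound (12 serial dilutions) in 50 mM Tris-HCl pH 7.4, 150 mM NaCl, 0.1% PEG8000, 0.02% Tween80. S2366 (345 μM final) then added. Initial rate read at 405 nm. Fractional residual activity fit to a logistic equation for IC50, Hill slope and ΔY.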

[2] = target: T1, Coagulation factor XI; experiment: Inhibition of human factor 11a using S2366 as substrate after 10 mins by spectrophotometry; in short: as §1
[3] = target: T2, Serine protease 1 (Bos taurus) (UniProt P00760); experiment: Inhibition of bovine trypsin assessed as residual protease activity at 500 uM after 10 mins by spectrophotometry
T2 sequence (whole entry): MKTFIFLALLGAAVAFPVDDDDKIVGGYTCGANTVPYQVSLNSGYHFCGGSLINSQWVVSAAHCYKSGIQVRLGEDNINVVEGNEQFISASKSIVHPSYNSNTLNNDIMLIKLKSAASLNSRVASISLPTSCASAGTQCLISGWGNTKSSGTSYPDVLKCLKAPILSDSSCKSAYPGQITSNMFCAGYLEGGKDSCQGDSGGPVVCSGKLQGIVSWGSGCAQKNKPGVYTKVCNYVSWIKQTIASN

[4] = target: Coagulation factor X (Homo sapiens) (UniProt P00742); experiment: Inhibition of human factor 10a assessed as residual protease activity at 500 uM after 10 mins by spectrophotometry
Coagulation factor X (Homo sapiens), sequence (P00742 41-179 limits assumed): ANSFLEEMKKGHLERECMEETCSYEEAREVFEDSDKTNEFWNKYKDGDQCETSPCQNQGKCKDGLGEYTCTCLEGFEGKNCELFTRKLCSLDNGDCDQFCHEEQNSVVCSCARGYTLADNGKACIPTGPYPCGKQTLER
Coagulation factor X (Homo sapiens), sequence (P00742 235-488 limits assumed): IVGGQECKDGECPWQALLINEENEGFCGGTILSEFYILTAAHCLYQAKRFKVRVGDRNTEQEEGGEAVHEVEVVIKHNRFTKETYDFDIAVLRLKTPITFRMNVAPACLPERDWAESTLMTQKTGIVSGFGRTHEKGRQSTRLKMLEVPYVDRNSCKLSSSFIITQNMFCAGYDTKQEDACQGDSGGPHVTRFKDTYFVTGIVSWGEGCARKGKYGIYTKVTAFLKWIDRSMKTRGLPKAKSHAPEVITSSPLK

[5] = target: T1, Coagulation factor XI; experiment: Binding affinity to human factor 11a-DEGR by spectrofluorometry
In short: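 Fluorescence titration of active-site dansylated FXIa (FXIa-DEGR, 250 nM) with aliquots of sulfated QAO in 50 mM Tris-HCl pH 7.4, 150 mM NaCl, 0.1% PEG8000 at 37 °C. Emission monitored at 547 nm (λex 345 nm). Change in fluorescence fit to the Hill equation to give apparent KD.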

[6] = test system: Plasma; experiment: Anticoagulant activity in human plasma assessed as concentration required to double activated partial thromboplastin time; assay type: functional
In short: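 Citrated pooled normal human plasma. APTT: 10 μL compound mixed with 90 μL plasma and 100 μL prewarmed APTT reagent (0.2% ellagic acid), incubated 4 min at 37 °C, then clotting started with 100 μL prewarmed 25 mM CaCl2. Vehicle control was deionized water and/or organic vehicle. Clot time was read on a fibrometer. Data fit to a quadratic trend line to get the concentration doubling clotting time. Run in duplicate.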

[7] = target: Prothrombin (Homo sapiens) (UniProt P00734); experiment: Inhibition of human thrombin assessed as residual protease activity at 500 uM after 10 mins by spectrophotometry
[8] = target: Chymotrypsinogen A (Bos taurus) (UniProt P00766); experiment: Inhibition of bovine alpha-chymotrypsin assessed as residual protease activity at 500 uM after 10 mins by spectrophotometry
[9] = target: T1, Coagulation factor XI; experiment: Inhibition of human recombinant factor 11a catalytic domain
In short: (§2)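 Recombinant FXI catalytic domain constructs (wild type, Arg530Ala, Lys529Ala/Arg530Ala/Arg532Ala) were expressed stably in HEK-293 cells. […] Inhibition was measured by S2366 hydrolysis in 50 mM Tris-HCl pH 7.4, 150 mM NaCl, 0.1% PEG8000, 0.02% Tween80 at 37 °C. Dose-response data were fit to the logistic equation.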

[10] = species on record: Homo sapiens; experiment: Ratio of IC50 for human recombinant factor 11a catalytic domain Lys529Ala/Arg530Ala/Arg532Ala triple mutant to IC50 for human recombinant factor XIa catalytic domain; in short: as §2
[11] = target: T1, Coagulation factor XI; experiment: Inhibition of human wild type full length factor 11a transfected in HEK293 cells using S2366 as substrate assessed as residual protease activity at 3 uM after 10 mins by spectrophotometry
In short: (§3)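 Full-length wild-type FXIa, FXIa catalytic domain, and the Lys529Ala/Arg530Ala/Arg532Ala catalytic domain mutant were recombinant proteins from stably transfected HEK-293 cells, activated with FXIIa. Residual activity was measured by S2366 hydrolysis with 3 μM compound, with or without 30 μM Polybrene.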

[12] = test system: HEK293; experiment: Inhibition of human recombinant factor 11a catalytic domain Lys529Ala/Arg530Ala/Arg532Ala triple mutant transfected in HEK293 cells using S2366 as substrate assessed as residual protease activity at 3 uM after 10 mins by spectrophotometry; in short: as §3
[13] = target: T1, Coagulation factor XI; experiment: Inhibition of human recombinant factor 11a catalytic domain transfected in HEK293 cells using S2366 as substrate assessed as residual protease activity at 3 uM after 10 mins by spectrophotometry; in short: as §3
[14] = species on record: Homo sapiens; experiment: Ratio of IC50 for human recombinant factor 11a catalytic domain Arg530Ala mutant to IC50 for human recombinant factor XIa catalytic domain; in short: as §2
[15] = test system: HEK293; experiment: Inhibition of human recombinant factor 11a catalytic domain Lys535Ala/Lys539Ala double mutant transfected in HEK293 cells; assay type: cell-based

Structure (SMILES)	Efficacy [1] [%]	IC50 [2] [µM]	further results
COc1cc(-c2nc3ccccc3c(=O)n2CCCCn2cc(Cn3c(-c4ccc(OS(=O)(=O)O)c(OC)c4)nc4ccccc4c3=O)nn2)ccc1OS(=O)(=O)O	95	139	–
O=c1c2ccccc2nc(-c2ccc(OS(=O)(=O)O)cc2)n1CCCCn1cc(Cn2c(-c3ccc(OS(=O)(=O)O)cc3)nc3ccccc3c2=O)nn1	91	82	inhibition [3]: inactive; inhibition [4]: inactive; Kd [5]: 84 µM; 2aPTT [6]: 979 µM; inhibition [7]: inactive; inhibition [8]: inactive
CC(=O)Oc1cccc(-c2nc3ccccc3c(=O)n2Cc2cn(CCCCn3c(-c4cccc(OS(=O)(=O)O)c4)nc4ccccc4c3=O)nn2)c1	–	> 1000	–
O=c1c2ccccc2nc(-c2cccc(OS(=O)(=O)O)c2)n1CCCn1cc(Cn2c(-c3cccc(OS(=O)(=O)O)c3)nc3ccccc3c2=O)nn1	91	320	–
O=c1c2ccccc2nc(-c2cccc(OS(=O)(=O)O)c2)n1CCCCn1cc(Cn2c(-c3cc(OS(=O)(=O)O)cc(OS(=O)(=O)O)c3)nc3ccccc3c2=O)nn1	93	213	–
O=c1c2ccccc2nc(-c2ccc(OS(=O)(=O)O)cc2)n1Cc1cn(CCn2cc(Cn3c(-c4ccc(OS(=O)(=O)O)cc4)nc4ccccc4c3=O)nn2)nn1	98	305	–
O=c1c2ccccc2nc(-c2ccc(OS(=O)(=O)O)cc2)n1CCCCCn1nncc1Cn1c(-c2ccc(OS(=O)(=O)O)cc2)nc2ccccc2c1=O	94	–	–
CC(=O)Oc1cc(OS(=O)(=O)O)cc(-c2nc3ccccc3c(=O)n2CCCCn2cc(Cn3c(-c4cc(O)cc(OS(=O)(=O)O)c4)nc4ccccc4c3=O)nn2)c1	96	153	–
O=c1c2ccccc2nc(-c2cccc(OS(=O)(=O)O)c2)n1CCCCn1cc(Cn2c(-c3ccc(OS(=O)(=O)O)cc3)nc3ccccc3c2=O)nn1	103	91	Kd [5]: 91 µM
CC(=O)Oc1cc(OS(=O)(=O)O)cc(-c2nc3ccccc3c(=O)n2CCCCn2cc(Cn3c(-c4cc(OS(=O)(=O)O)cc(OS(=O)(=O)O)c4)nc4ccccc4c3=O)nn2)c1	91	273	–
O=c1c2ccccc2nc(-c2cc(OS(=O)(=O)O)cc(OS(=O)(=O)O)c2)n1CCCCn1cc(Cn2c(-c3cc(OS(=O)(=O)O)cc(OS(=O)(=O)O)c3)nc3ccccc3c2=O)nn1	–	> 1000	–
COc1cc(OS(=O)(=O)O)cc2oc(-c3ccc(OS(=O)(=O)O)c(OCc4cn(CCCCn5c(-c6cc(OC(C)=O)cc(OS(=O)(=O)O)c6)nc6ccccc6c5=O)nn4)c3)c(OS(=O)(=O)O)c(=O)c12	90	407	–
COc1cc(-c2nc3ccccc3c(=O)n2CCCCn2cc(COc3cc(-c4oc5cc(OS(=O)(=O)O)cc(OC)c5c(=O)c4OS(=O)(=O)O)ccc3OS(=O)(=O)O)nn2)ccc1OS(=O)(=O)O	50	216	–
O=c1c2ccccc2nc(-c2ccc(OS(=O)(=O)O)cc2)n1CCCCn1cc(Cn2c(-c3cccc(OS(=O)(=O)O)c3)nc3ccccc3c2=O)nn1	88	159	–
O=c1c2ccccc2nc(-c2cccc(OS(=O)(=O)O)c2)n1CCCCn1cc(Cn2c(-c3cccc(OS(=O)(=O)O)c3)nc3ccccc3c2=O)nn1	100	102	–
COc1cc(-c2nc3ccccc3c(=O)n2CCCCn2cc(Cn3c(-c4cccc(OS(=O)(=O)O)c4)nc4ccccc4c3=O)nn2)ccc1OS(=O)(=O)O	88	182	–
O=c1c2ccccc2nc(-c2ccc(OS(=O)(=O)O)cc2)n1CCCCCCn1cc(Cn2c(-c3ccc(OS(=O)(=O)O)cc3)nc3ccccc3c2=O)nn1	97	52	inhibition [3]: inactive; inhibition [9]: Active; Ratio IC50 [10]: 5; Activity [11]: 4.2%; Activity [12]: 4.9%; Activity [13]: 6.3%; Ratio IC50 [14]: 2; inhibition [4]: inactive; inhibition [15]: Active; Kd [5]: 38 µM; 2aPTT [6]: 950 µM; inhibition [7]: inactive; inhibition [8]: inactive
COc1cc(OS(=O)(=O)O)cc2oc(-c3ccc(OS(=O)(=O)O)c(OCc4cn(CCCCn5c(-c6cccc(OS(=O)(=O)O)c6)nc6ccccc6c5=O)nn4)c3)c(OS(=O)(=O)O)c(=O)c12	–	> 1000	–
O=c1c2ccccc2nc(-c2ccc(OS(=O)(=O)O)cc2)n1CCCCCn1cc(Cn2c(-c3ccc(OS(=O)(=O)O)cc3)nc3ccccc3c2=O)nn1	89	59	inhibition [3]: inactive; inhibition [4]: inactive; Kd [5]: 37 µM; 2aPTT [6]: 1062 µM; inhibition [7]: inactive; inhibition [8]: inactive
